Inhibition data for 96 compounds are collected here from PubChem BioAssay AID1040 (The Scripps Research Institute Molecular Screening Center, 2008).

Molecules are shown by their SMILES. About 2,000 (1%) of roughly 200,000 compounds were called active. What follows is part of a selection rich in actives, with near analogues and random picks from the rest. Unmarked numbers belong to inactive results.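 The calls were made as follows: active = inhibition above the campaign mean inhibition of all tested compounds plus 3 SD (cut at about 20% in these data); inactive = the rest.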

Neuropeptide Y receptor type 1 (Homo sapiens), sequence (P25929 whole entry, looked up): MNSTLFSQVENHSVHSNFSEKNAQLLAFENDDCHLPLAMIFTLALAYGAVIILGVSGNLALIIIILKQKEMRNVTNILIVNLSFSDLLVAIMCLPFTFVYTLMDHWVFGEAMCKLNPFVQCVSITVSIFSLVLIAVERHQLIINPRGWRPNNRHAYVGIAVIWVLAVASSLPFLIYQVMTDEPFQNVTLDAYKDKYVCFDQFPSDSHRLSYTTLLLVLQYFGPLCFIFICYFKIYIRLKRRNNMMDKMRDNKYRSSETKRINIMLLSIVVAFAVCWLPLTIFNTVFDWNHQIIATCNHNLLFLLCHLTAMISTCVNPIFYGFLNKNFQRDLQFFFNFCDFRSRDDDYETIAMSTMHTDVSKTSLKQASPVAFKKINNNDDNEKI

The assay concerns the target Neuropeptide Y receptor type 1 (Homo sapiens) (UniProt P25929). Description: NPY-Y1 receptor antagonists, primary screen, cell-based (AID 1040).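 Also: 0% = DMSO wells given NPY plus isoproterenol and 100% = isoproterenol alone without NPY.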 The following applies: HEK293-CNG Y1 cells, membrane potential fluorescence; at 3.6 µM; active compounds read high; NPY at EC95, then isoproterenol. Put shortly:
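Material: HEK293 Y1/CNG channel cell line; also added: NPY (25 nM), isoproterenol (1 µM), Ro 20-1724 (25 µM); doses: one concentration, 3.6 µM, in 0.4% DMSO; schedule: compound incubation 1 h at room temperature, readout 45 min post-stimulation; technique: membrane potential fluorescence; measure: fluorescence ratio normalized to % inhibition between controls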
Usually inhibition stands for the change of the read-out against control, counted positive when it falls. For `COc1ccc(C(=O)Nc2c(Cl)cc(Cl)cc2C(=O)N2CCC(C)CC2)cc1`, the inhibition is 7.28%. The value for `CC(NC(=O)COC(=O)C1CCN(S(=O)(=O)c2ccccc2C(F)(F)F)CC1)c1ccccc1` (stereo unspecified) was -0.58%. The value for `O=c1oc2c(CN3CCCCC3)c(O)ccc2c2c1CCCCC2` was 6.84%; that for `CCC1(C)Cc2c(sc3nc(SC)nc(N)c23)CO1` (stereo unspecified) was -1.88%. The value for `CCOc1ccc(S(=O)(=O)NCCSc2ccccc2)cc1` was 28.4% (active). As to `COc1ccc(C(=O)CSc2nnc(COc3ccccc3)n2Cc2ccco2)cc1`, the inhibition is 24.4% (active).

Take `CC1(C)C=C2[C@H]3CC[C@@H]4[C@@]5(C)CCC(=O)C(C)(C)[C@@H]5CC[C@@]4(C)[C@]3(C)CC[C@@]2(C(=O)O)CC1`: the inhibition is 2.69%. The value for `Cc1nc(Cl)c2oc3ccccc3c2n1` was 3.46%; that for `OCC1(CCc2ccccc2)CCN(Cc2ccc3nsnc3c2)CC1` was 22.8% (active); that for `COn1c(-c2ccc(Cl)cc2Cl)nc2ncccc21` was 5.03%. Next, `Cc1ccc(C)c(NC(=S)NCC(c2cccnc2)N2CCOCC2)c1` (stereo unspecified): 0.28%; `CC(C)CNC(=O)COC(=O)c1ccccc1OCC(=O)Nc1ccc(Br)cc1`: 3.51%; `CN(C(=O)COc1ccccc1)c1nnc(-c2ccncc2)s1`: 7.86%. With `O=C(O)c1ccc(/C=N/NC(=O)c2ccc(Br)cc2)cc1`, the inhibition was 2.79%. The value for `CC(=O)c1nn(-c2cccc(Br)c2)cc1C(=O)c1cccc2ccccc12` was -2.46%. As to `Cc1ccc(OCCCn2c(=O)oc3ccccc32)cc1`, the inhibition is 8.49%. Regarding `CC(Nc1nc(N2CCN(CCO)CC2)nc2ccccc12)c1ccccc1` (stereo unspecified), the inhibition was 22.2% (active). Next, `O=C(NCc1ccco1)c1ccc(NS(=O)(=O)c2cccc([N+](=O)[O-])c2)cc1`: -0.88%; `O=C(CN1CCN(CC(=O)Nc2ccc3c(c2)OCO3)CC1)Nc1ccc(F)cc1`: -3.14%. Next, `CCOC(=O)c1nn(-c2cccc(C)c2)cc1C(=O)c1ccccc1`: 22% (active).

With `CC(=O)N(CC1CCCO1)C1(C(=O)NC2CCCC2)CCCCC1` (stereo unspecified), the inhibition is 1.44%. The value for `Cc1ccnc(NC(=O)CCC(=O)N(CC(=O)NCc2ccccc2)Cc2ccco2)c1` was 2.07%.

Regarding `N#C/C(=C\c1ccc(-c2cccc([N+](=O)[O-])c2)o1)C(=O)NCCN1CCOCC1`, the inhibition was 0.61%. Next, `Cc1cc2nc(-c3ccc(NC(=O)c4cccnc4)cc3)oc2cc1C`: 29.8% (active); `COc1ccc(C)cc1-n1nnnc1SCc1nc2ccccc2c(=O)[nH]1`: -0.32%. The value for `O=C(CC(Cc1ccccc1)C(=O)O)NCCc1ccc2c(c1)OCO2` (stereo unspecified) was 8.49%; that for `O=C(c1ccccc1)c1ccc(OCC(O)CN2CCCC2)cc1` (stereo unspecified) was 20.8% (active). Next, `CSCC[C@H](NC(=O)OC(C)(C)C)C(=O)N/N=C/c1cc2ccc(C)cc2nc1Cl`: -2.75%; `Cc1c(NC(=S)NC(=O)CCc2ccccc2)c(=O)n(-c2ccccc2)n1C`: 4.67%; `Cc1ncc([N+](=O)[O-])n1CCOC(=O)c1ccc(Br)cc1`: -0.91%.

For `CCN1CCN(c2ccc([N+](=O)[O-])cc2C(=O)c2ccc(Cl)cc2)CC1`, the inhibition was 36.6% (active).

With `O=C(NCCCN1CCOCC1)c1ccccc1NS(=O)(=O)c1ccc(F)cc1`, the inhibition is 5.43%. The value for `Cc1cccc(OCC(=O)Nc2ccccc2F)c1` was 5.47%. Consider `CCCn1c(C(O)c2cc(OC)ccc2OC)nc2ccccc21` (stereo unspecified), for which the inhibition is 6.38%.

As for `O=C(O)CCCCOn1ccnc1`, the inhibition was 4.94%.

With `Cc1ccc(C(=O)NC(=S)Nc2ccc(N3CCOCC3)cc2)cc1`, the inhibition was -3.91%.

Regarding `CC[C@H](C)[C@@H](C(=O)N1CCNCC1)n1cc([C@@H](N)Cc2ccc(O)cc2)nn1`, the inhibition is 4.22%. The value for `CNC(=O)COC(=O)c1cc(-c2ccc(OC)cc2)nc2ccccc12` was 3.85%; that for `CC(=O)c1ccc(NC(=O)c2ccc3c(Cl)c4c(nc3c2)CCCC4)cc1` was -4.67%. Next, `CC(Oc1ccc(Br)cc1Br)C(=O)NC1CCCC1` (stereo unspecified): 7.12%. The value for `COc1ccc2[nH]c3c(=O)n(Cc4ccco4)cnc3c2c1` was 1.7%. Regarding `O=C(CN1C2=NCCN2c2ccccc21)c1cccs1`, the inhibition was 3.06%. Next, `COc1ccc(Sc2nc(-c3ccccc3)ncc2OC)cc1`: 3.64%; `COc1ccc(C(=O)NC(Cc2ccc(OC(=O)c3ccc(OC)cc3)cc2)C(=O)O)cc1` (stereo unspecified): 3.87%. As to `COc1ccc(-c2[nH]nc(-c3ccccc3)c2-c2nc3ccccc3[nH]2)cc1`, the inhibition is 20.3% (active). Next, `CC1CC1C(=O)OCC(=O)c1c(N)n(C)c(=O)n(C)c1=O` (stereo unspecified): 0.59%; `COc1ccc(/C(=N\O)c2nccc3cc(OC)c(OC)cc23)cc1OC`: 5.85%; `Cc1c(Cl)c([N+](=O)[O-])nn1CC(=O)NCC1CCCO1` (stereo unspecified): -5.55%. With `Cc1ccc(OCC(=O)N/N=C/c2ccncc2)cc1`, the inhibition was 0.98%. The value for `CCc1nc(Nc2ccc3nccnc3c2)c2oc3ccccc3c2n1` was -0.08%; that for `CCCC(=O)Nc1nc2ccc(NC(=O)c3c(F)c(F)c(OC)c(F)c3F)cc2s1` was 33.9% (active); that for `CCn1c(COc2ccccc2)nnc1SCC(=O)NCc1ccco1` was -4.68%. The value for `Cc1coc(C)c1C(=O)CC1(O)C(=O)N(C)c2ccc(Cl)cc21` (stereo unspecified) was 1.88%; that for `O=C(C(=O)N1CCc2ccccc2C1)N1CCc2ccccc2C1` was 1.24%. The value for `CCN1CCN(c2c(Cl)cccc2NC(=O)c2ccc(Br)o2)CC1` was 23.8% (active).

For the compound `O=C(CN1CCN(c2ncc(C(F)(F)F)cc2Cl)CC1)Nc1ccc2c(c1)OCO2`, the inhibition was 23.8% (active). With `Cc1cc(C)c2c(-n3cccc3)c(NC(=O)OCc3ccccc3)sc2n1`, the inhibition was 36.9% (active). The value for `CSc1ccc(S(=O)(=O)NC2CCCCC2)cc1` was -0.27%. The value for `CCCC(=O)Nc1nc2ccc(NC(=O)c3cccnc3)cc2s1` was 2.46%; that for `Cc1ccc(S(=O)(=O)NC(C(=O)N2CCOCCOCCOCCOCC2)c2ccccc2)cc1` (stereo unspecified) was 5.72%; that for `CCOC(=O)N1CCN(C(=O)c2cnc3n(c2=O)CCS3)CC1` was -1.03%. Next, `NS(=O)(=O)c1ccc(CCNC(=O)c2ccc([N+](=O)[O-])cc2[N+](=O)[O-])cc1`: 0.19%. Take `O=S(=O)(Nc1ccc2cn[nH]c2c1)c1ccccc1`: the inhibition was -1.06%. The value for `Cc1ccc(S(=O)(=O)N2CCOCC2)cc1C(=O)NC(=S)N(Cc1ccccc1)C(C)C` was 1.17%; that for `Cc1ccc(/C=N/NC(=O)COc2ccccc2-c2ccccc2)cc1` was 22.8% (active). Take `CCS(=O)(=O)n1nc(-c2ccccc2)nc1SCc1ccccc1`: the inhibition is 28.2% (active). Next, `Cc1ccc(-n2c(SCC(=O)Nc3ncc(Cl)cc3Cl)nc3ccccc32)cc1`: -2.49%; `CCC1CCCCN1C(=O)CSc1nc2c(c(=O)n(C)c(=O)n2C)n1C` (stereo unspecified): 4.16%. The value for `O=C(c1cccc(C(=O)N2CCc3ccccc32)n1)N1CCc2ccccc21` was 10.5%. The value for `Cc1c(CN2CCCC(C(=O)c3cccc(Cl)c3)C2)c(=O)n(-c2ccccc2)n1C` (stereo unspecified) was -2.25%.

As for `CCCCC(=O)Nc1nc(C)c(-c2csc(Nc3ccc(Cl)cc3)n2)s1`, the inhibition is 4.16%. Next, `O=C(Cc1coc2ccc3ccccc3c12)NCc1cccs1`: 1.1%; `CCOC(=O)N1CCN(S(=O)(=O)c2ccc(C(=O)Nc3ccc(F)cc3F)cc2)CC1`: 30.3% (active). The value for `CCOC(=O)C1CCN(CCC(=O)Nc2cccc(C)c2)CC1` was -5.31%. The value for `O=C(C1CCCN1S(=O)(=O)c1ccc(Br)cc1)N1CCOCC1` (stereo unspecified) was -0.15%; that for `COc1ccccc1NC(=O)CCCc1c[nH]c2ccccc12` was 11.1%. Consider `O=C(CCCNS(=O)(=O)c1cccc2nsnc12)NCCN1CCN(c2ccccc2F)CC1`, for which the inhibition was 1.63%. `CC(=O)N1CCN(S(=O)(=O)c2cccc(C(=O)NC3CCC(C)CC3)c2)CC1` (stereo unspecified): the inhibition was 1.65%. Next, `O=C1c2cccnc2C(Nc2ccc(S(=O)(=O)N3CCCCCC3)cc2)N1Cc1ccccc1` (stereo unspecified): 30.7% (active). `COC(=O)C1=C(Nc2ccc(OC)cc2)C=C(C)C(C(=O)OC)C1c1ccc(C)cc1` (stereo unspecified): the inhibition was 14.2%. The value for `COc1cccc(CNCCc2c[nH]c3ccccc23)c1OCc1ccccc1F` was 21.9% (active). The value for `Cc1nc(-c2ccccc2)sc1C(=O)/C=C/N(C)C` was 6.13%. Regarding `Cc1cc(C)nc(NS(=O)(=O)c2ccc(N/C=C\C(=O)c3cccs3)cc2)n1`, the inhibition was 1.24%.

Consider `Cc1noc(C)c1C(=O)N(CC(=O)NC1CCCC1)Cc1ccccc1F`, for which the inhibition was 1.99%. Regarding `O=C(CN1C(=O)/C(=C\c2ccc(C(F)(F)F)cc2)Sc2ccccc21)NCc1ccco1`, the inhibition was 10.7%. Next, `COC(=O)C1=C(Nc2ccc(C)cc2)C=C(C)C(C(=O)OC)C1c1ccc(F)cc1` (stereo unspecified): 32.6% (active); `CC(=O)c1c(C)[nH]c(C(=O)COC(=O)c2cccc(S(=O)(=O)N(C)c3ccccc3)c2)c1C`: 2.37%; `CN(C)CCNC(=O)Cc1ccc([N+](=O)[O-])cc1`: -2.56%. Next, `OCCC1CN(Cc2cnc(-c3ccccc3)s2)CCN1CCc1ccccc1` (stereo unspecified): -0.62%; `Cc1ccc(/C=N/NC(=O)c2sccc2OCc2ccc(F)cc2)cc1`: 27.2% (active). The value for `COc1ccc(CN(C)C(=S)Nc2ccc(Cl)cc2Cl)cc1` was 3.26%; that for `CC1CCN(S(=O)(=O)c2ccc3ncn(CC(=O)N(C)C4CCCCC4)c(=O)c3c2)CC1` was 4.79%. For the compound `NC(=O)c1ccc(NC(=O)COC(=O)C(Cc2ccccc2)NC(=O)c2ccccc2)cc1` (stereo unspecified), the inhibition is 4.77%. On to `COc1ccc(-c2oc3ncn(Cc4ccco4)c(=N)c3c2-c2ccc(OC)cc2)cc1`, for which the inhibition is 31.4% (active). Next, `CCC(C)NC(=O)CN(C1CCCCC1)S(C)(=O)=O` (stereo unspecified): 0.13%. Consider `O=C(O)/C(=C/c1cccnc1)NC(=O)c1ccccc1`, for which the inhibition is -1.58%.
